Assay results as given in ChEMBL document CHEMBL3259606, “Discovery of novel inhibitors targeting the macrophage migration inhibitory factor via structure-based virtual screening and bioassays” (J Med Chem, 2014).
Active and inactive are the calls of the source. The calls are words filed in the database; no cut-off is given here.

Columns and labels:
[1] = molecular target: T1, Macrophage migration inhibitory factor (Homo sapiens, UniProt P14174); assay: (§1) Inhibition of recombinant human MIF tautomerase activity expressed in Escherichia coli using L-dopachrome methyl ester as substrate incubated for 30 mins prior to substrate addition measured for 3 mins
T1 sequence (P14174 whole entry): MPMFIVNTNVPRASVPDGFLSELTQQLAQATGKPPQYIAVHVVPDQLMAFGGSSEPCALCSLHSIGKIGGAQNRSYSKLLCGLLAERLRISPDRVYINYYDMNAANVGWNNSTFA

[2] = molecular target: T2, Macrophage migration inhibitory factor (Homo sapiens) (UniProt P14174); assay: Inhibition of recombinant MIF (unknown origin)-induced mouse RAW264.7 cell chemotactic migration at 20 uM preincubated for 30 mins followed by macrophage addition measured every 15 mins for 4 hrs relative to control
T2 sequence (whole entry): T1 sequence (P14174 whole entry)
Procedure, shortened: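 Recombinant MIF with or without compound placed in the lower chamber of a CIM-16 plate 30 min before RAW 264.7 cells (20,000/well, serum-free medium) added to the upper chamber. Impedance-based migration on xCELLigence RTCA-DP read every 15 min for 4 h. Heat-inactivated MIF as negative control; % of MIF-alone migration; mean ± SD, n = 3.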

[3] = molecular target: T2, Macrophage migration inhibitory factor (Homo sapiens); assay: Inhibition of recombinant MIF (unknown origin)-induced ERK1/2 phosphorylation in mouse RAW264.7 cells at 20 uM preincubated for 30 mins followed by protein addition measured after 20 mins by Western blot analysis relative to control; format: cell-based
Procedure, shortened: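 RAW 264.7 cells given compound 30 min before MIF (0.1 μg/mL). Lysates taken 20 min after stimulation, separated on 12% SDS-PAGE and immunoblotted for phospho-ERK1/2 and total ERK1/2 (loading control), ECL detection. Densitometry expressed as % of MIF-alone band intensity.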

RAW264.7 = assay: Antiinflammatory activity in mouse RAW264.7 cells assessed as inhibition of LPS-induced nitrite production at 40 uM after 24 hrs by Griess assay; format: functional, cell-based
Procedure, shortened: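 RAW 264.7 macrophages (DMEM, 5% heat-inactivated FBS, 37 °C, 5% CO2) incubated 24 h with 0.1 μg/mL LPS with or without compound; nitrite in supernatant by Griess reagent. Mean ± SD, n = 3, representative of three independent experiments.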

[4] = molecular target: T2, Macrophage migration inhibitory factor (Homo sapiens); assay: as §1
[5] = molecular target: T2, Macrophage migration inhibitory factor (Homo sapiens); assay: (§2) Inhibition of recombinant MIF (unknown origin)-mediated glucocorticoid overriding activity in LPS-stimulated mouse RAW264.7 cells assessed as inhibition of dexamethasone-induced intracellular TNF-alpha production at 20 uM preincubated for 30 mins followed by LPS challenge measured at 4 hrs by ELISA relative to control; format: cell-based
Procedure, shortened: (§3)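 RAW 264.7 cells, 5 × 10^4/well in triplicate, pretreated 30 min with dexamethasone (0.1 μM) plus recombinant MIF (0.2 μM) with or without compound, then stimulated with LPS (0.1 μg/mL). TNF-α in supernatant by sandwich ELISA at 4 h; NO in supernatant by Griess reagent at 16 h. Mean ± SD, n = 3, three independent experiments.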

[6] = molecular target: T2, Macrophage migration inhibitory factor (Homo sapiens); assay: as §2, with “intracellular nitric oxide” for “intracellular TNF-alpha”, “at 16” for “at 4”, “by Griess assay” for “by ELISA”; format: cell-based; procedure, shortened: as §3

IC50 [1]	inhibition [3]	inhibition [4]	Structure (SMILES)	further results
25.8 µM	–	–	COc1ccc2c3c(c(=O)oc2c1OCC(=O)O)CCCC3	–
22.6 µM	–	–	COc1cc(-c2nc3sc4c(c3c(=O)[nH]2)CCCC4)cc(Br)c1OCC(=O)O	–
85.6 µM	–	–	O=C(O)C[C@@H](Cc1ccccc1)c1ccco1	–
102 µM	–	–	O=C(O)CCC(=O)Nc1nc(-c2cc3ccccc3oc2=O)cs1	–
23.1 µM	–	–	Cc1c(CCC(=O)O)c(=O)oc2cc(OCc3ccccc3Br)ccc12	–
–	55%	Dose-dependent effect	COc1cc(-c2nc3ccccc3s2)cc(Br)c1OCC(=O)O	inhibition [2]: 83%; inhibition (RAW264.7): Active
–	59%	Dose-dependent effect	COc1ccc(C(=O)O)cc1NC(=S)NC(=O)c1cc2ccccc2o1	inhibition [5]: 131%; inhibition [6]: 131%; inhibition (RAW264.7): Active
45.5 µM	–	–	COc1ccc(-c2cc(C)nc(SCc3cccc(C(=O)O)c3)n2)cc1	–
74.5 µM	–	–	O=C(Nc1ccccc1C(=O)O)c1cc(S(=O)(=O)Nc2ccc(F)cc2)ccc1Cl	–
–	Active	Dose-dependent effect	COC(=O)C[C@H]1CC(c2ccc(O)cc2)=NO1	fold change (FC) [2]: 2.2; inhibition [5]: 128%; inhibition [6]: 128%
–	43%	Dose-dependent effect	O=C(O)c1cccc(NC(=S)NC(=O)c2ccc(-c3ccccc3)cc2)c1	inhibition [2]: 52%; inhibition (RAW264.7): Active
